We go through one compound from article PMC10413468 (ACS Omega, 2023).

One may read the IC50 as the concentration at which inhibition is half-maximal.

For experiment [1], the system named is A549 (human lung cancer) cells. Kind of experiment: MTT cytotoxicity assay, A549. The class given is cell-based. The method, boiled down:
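A549 lung cancer cells grown in low-glucose DMEM with 10% FBS and penicillin/streptomycin (37 °C, 5% CO2). Plated at 1 × 10^4 cells/well. Treated 48 h with dicopper complexes (1–400 or 1–1000 μM) or cisplatin (0.1–20 μM). Wells rinsed with PBS, then MTT 0.5 mg mL–1 for 3 h and DMSO. IC50 from viability vs log[conc]; ≥3 repeats, mean ± SD. SF = IC50(WI-38)/IC50(A549).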

Experiment [2] has as its system PK-59 (pancreas cancer) cells. Kind of experiment: MTT cytotoxicity assay, PK-59. In kind it is cell-based, human. An outline of the steps: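 PK-59 pancreas cancer cells cultured in RPMI 1640 with 10% FBS and penicillin/streptomycin (37 °C, humidified 5% CO2). 1 × 10^4 cells/well exposed 48 h to dicopper complexes (1–400 or 1–1000 μM) or cisplatin (0.1–20 μM). After PBS rinses, MTT 0.5 mg mL–1 for 3 h, then DMSO. IC50 from viability vs log[conc]; ≥3 repeats, mean ± SD. SF = IC50(2C6)/IC50(PK-59).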
(Tetrazolium dyes change colour on reduction, which living cells bring about.)

Experiment [3] concerns 2C6 (human embryonic pancreas normal) cells. Kind of experiment: MTT cytotoxicity assay, 2C6. The class given is cell-based. To be noted: read-out: IC50 2C6 (normal), pancreas, 48 h, mean ± SD. An outline of the steps: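 2C6 pancreas normal cells kept in Ham F10 with 10% newborn calf serum, 5% FBS, 2.5% horse serum and penicillin/streptomycin at 37 °C, 5% CO2. Seeded at 1 × 10^4 cells/well. Exposed 48 h to dicopper complexes (1–400 or 1–1000 μM) or cisplatin (0.1–20 μM); medium-only controls. PBS rinses, MTT 0.5 mg mL–1 for 3 h, DMSO solubilisation. IC50 from viability vs log[conc]; ≥3 repeats, mean ± SD.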

In experiment [4] the test system is WI-38 (human lung fibroblast normal) cells. Kind of experiment: MTT cytotoxicity assay, WI-38. The class given is cell-based. As to conditions: read-out: IC50 WI-38 (normal), lung, 48 h, mean ± SD. An outline of the steps:
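WI-38 lung fibroblast normal cells grown in Eagle's MEM with 10% FBS and penicillin/streptomycin at 37 °C, 5% CO2. 1 × 10^4 cells/well given dicopper complexes (1–400 or 1–1000 μM) or cisplatin (0.1–20 μM) for 48 h; medium-only controls. PBS rinses, MTT 0.5 mg mL–1 for 3 h, DMSO solubilisation. IC50 from viability vs log[conc]; ≥3 repeats, mean ± SD.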

The subject of experiment [5] is HeLa (human cervical cancer) cells. Nature of the experiment: MTT cytotoxicity assay, HeLa. As to conditions: read-out: IC50 HeLa (cancer), cervical, 48 h, mean ± SD. The class given is cell-based. An outline of the steps: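 HeLa cervical cancer cells maintained in high-glucose D-MEM with 10% FBS and penicillin/streptomycin at 37 °C, 5% CO2. 1 × 10^4 cells/well incubated 48 h with dicopper complexes (1–400 or 1–1000 μM) or cisplatin (0.1–20 μM); blank and control wells got medium only. PBS wash, MTT (0.5 mg mL–1, 3 h), formazan dissolved in DMSO. IC50 from viability vs log[conc]; ≥3 repeats, mean ± SD.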

As for `N.N.[Cl][Pt][Cl]` [cisplatin], the “SF (selectivity factor), lung” value in experiment [1] ((IC50 of normal cells)/(IC50 of cancer cells), WI-38/A549, 48 h) is given as 2.5. In addition, the half-inhibitory concentration (IC50) was 1830 ± 30 nM in experiment [1] (read-out: IC50 A549 (cancer), lung, MTT assay, 48 h, mean ± SD); 2010 ± 20 nM in experiment [2] (read-out: IC50 PK-59 (cancer), pancreas, MTT assay, 48 h, mean ± SD); 1150 ± 80 nM in experiment [3]; 4550 ± 30 nM in experiment [4]; 930 ± 10 nM in experiment [5]. In addition, in experiment [2] ((IC50 of normal cells)/(IC50 of cancer cells), 2C6/PK-59, 48 h), the “SF (selectivity factor), pancreas” value was found to be 0.6.
